Results on 13 molecules are retold here after PubChem BioAssay.

The nature of assay [1]: inhibitors of TNFa-induced NFkB p65 translocation, primary screen, imaging, HUVEC, MLSMR starter and 10KST1 sets (AID 438;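 active = inhibition above 20% together with a positive visual image hit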;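 note: compound added about 3h40 before a 20 min TNFalpha stimulation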;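 for inhibition: signal is the nuclear over cytoplasmic p65 intensity ratio per well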). The note with it: HUVEC TNFa-induced p65 nuclear translocation; cell count: measured here: nuclei count (cytotoxicity indicator), at 2.08 µM; inhibition: at 2 µM, stronger effect = higher value, 0% TNFa-plus-vehicle, 100% no-TNFa wells.
Assay [2] can be described thus: inhibitors of E-selectin induction by TNFa, primary screen, imaging, HUVEC, immunofluorescence, MLSMR starter and 10KST1 sets (AID 487;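 active = visually confirmed hit in the image check and inhibition above 20%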;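 for inhibition: signal is fraction of cell area covered by stained E-selectin grains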;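 for nuclei count: 100% = median nuclei count of all wells on the same plate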). The note with it: HUVEC TNFalpha-induced E-selectin immunofluorescence imaging, at 2 µM; inhibition: stronger effect = higher value; nuclei count: measured here: cell number, toxicity.
Assay [3] can be described thus: DUSP6 inhibitors restoring Erk phosphorylation by chemical complementation, primary imaging in DUSP6-transfected HeLa (AID 609).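 For inhibition: phospho-Erk level distribution per well compared with pooled transfected vehicle control wells.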 The note with it: HeLa MKP-3 transfected, phospho-Erk imaging KS statistic, at 10 µM, cells stimulated with TPA for 15 min.
Assay [4] concerns the target Dual specificity protein phosphatase 6 (Homo sapiens) (UniProt Q16828). Described as above. The note with it: HeLa MKP-3 transfected, phospho-Erk imaging KS statistic; at 10 µM; stronger effect = higher value; cells stimulated with TPA for 15 min.
In assay [5] the target is Voltage-gated potassium channel subunit beta-2 (Rattus norvegicus) (UniProt P62483). As to the kind of experiment: KvBeta enzyme negative modulators, primary screen, biochemical, NADPH fluorescence (AID 622;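 active = fluorescence slope higher than the sample average by over 3 SD, cut at about -0.22 in these data, passing the limit was not always enough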;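 note: slope of raw intensity against log time taken from 70 to 1610 s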). The note with it: recombinant KvBeta, 4-cyanobenzaldehyde reduction, at 10 µM, stronger effect = higher value.
For assay [6] the target is unchanged. As to the kind of experiment: KvBeta positive modulators, primary screen, biochemical, NADPH fluorescence (AID 623;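 active = NADPH fluorescence slope more negative than the mean of all samples by about 3 SD, 99.7% confidence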;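 note: fluorescence intensity change per second fitted from 20 to 320 s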). The note with it: Recombinant KvBeta, NADPH fluorescence decrease slope, 10 min; at 10 µM; stronger effect = lower value.
In assay [7] the target is Muscarinic acetylcholine receptor M4 (Homo sapiens) (UniProt P08173). The assay can be described thus: compounds altering M4/GIRK thallium flux, either direction, primary screen, M4 allosteric agonist project, cell-based, HEK293 M4/GIRK, BTC-AM (AID 625;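 active = fluorescence slope after compound addition differing from the mean of all tested samples at 99.7% confidence, mostly higher but some lower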;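 note: thallium influx through GIRK channels coupled to M4 in HEK293 cells with BTC-AM dye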). The note with it: at 10 µM, actives lie on both sides. The gist of the method: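 System: HEK293 cells with M4 receptor and GIRK channels | Incubation: Cells overnight at 37 °C, BTC-AM loading 1 h, reads 2 min total | Technique: Kinetic BTC-AM fluorescence sampled at 1 Hz, 10 s pre-addition baseline | Measure: Post-addition slope, 15–24 s, of baseline-normalized fluorescence | Control set: Carbachol positive, DMSO negative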

A short description of assay [8]: inhibitors of larval lipid processing in zebrafish, primary screen, whole organism, PED6 fluorescence, gall bladder and intestine (AID 686;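 active = a full or partial loss of lipid-probe fluorescence in the fish gall bladder, intestine or both, judged by eye; inactive = no fluorescence loss, or compound toxic to the fish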;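 note: larvae 5 to 7 days old with five fish per well; signal comes from phospholipase A2 cleavage of quenched PED6 carried via bile; overnight exposure to compound and PED6 before scoring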). The note with it: Zebrafish larvae PED6 lipid processing, fluorescence scoring; screened at 20 µM (by protocol). The gist of the method:
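Test system – live zebrafish larvae aged 5-7 days, whole organism · Buffer or medium – E3 fish medium · Reagent – quenched phospholipase substrate PED6, 100 nM final, ingested by larvae · Doses – 20 µM single dose · Incubation – overnight compound and PED6 incubation · Technique – visual fluorescence microscopy scoring of gall bladder, gut · Read-out basis – visual per-well fluorescence inhibition score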

The nature of assay [9]: inhibitors of Chlamydomonas gravitaxis, primary screen, whole organism, Chlamydomonas reinhardtii, WT vs cilia-less mutant, absorbance, 96-well (AID 463189;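 active = inhibition at or above 50% relative to wild type and mutant plate controls; inactive = inhibition below 50%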;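 note: 0% = wild type cc124 cells in DMSO and 100% = ciliumless bld1 mutant cells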). The note with it: OD600 absorbance, 2 days, at 10 µM, stronger effect = higher value.
Where [10] appears, read: measured here: cell density z-score.
Setting [11] is: measured here: nuclear c-Myc green intensity z-score.
The mark [12] stands for this setting: measured here: nuclear pErk red intensity z-score, stronger effect = higher value.

The structures appear in SMILES notation. Calls of active or inactive are those of the source.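 Rule for the calls, unless noted: active = compounds giving at least 50% inhibition in the cell-based MKP-3 phosphatase rescue imaging test; inactive = the rest.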

Voltage-gated potassium channel subunit beta-2 (Rattus norvegicus), sequence (P62483 whole entry, looked up): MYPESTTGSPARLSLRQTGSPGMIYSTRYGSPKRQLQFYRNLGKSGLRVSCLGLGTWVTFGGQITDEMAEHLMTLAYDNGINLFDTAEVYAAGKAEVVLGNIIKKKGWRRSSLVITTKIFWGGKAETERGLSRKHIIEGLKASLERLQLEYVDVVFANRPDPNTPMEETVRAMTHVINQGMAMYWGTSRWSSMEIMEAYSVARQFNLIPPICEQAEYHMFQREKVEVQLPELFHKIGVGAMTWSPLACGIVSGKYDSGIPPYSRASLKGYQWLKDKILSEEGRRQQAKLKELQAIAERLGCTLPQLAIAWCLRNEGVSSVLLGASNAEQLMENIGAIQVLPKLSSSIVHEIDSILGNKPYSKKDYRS
Dual specificity protein phosphatase 6 (Homo sapiens), sequence (Q16828 whole entry, looked up): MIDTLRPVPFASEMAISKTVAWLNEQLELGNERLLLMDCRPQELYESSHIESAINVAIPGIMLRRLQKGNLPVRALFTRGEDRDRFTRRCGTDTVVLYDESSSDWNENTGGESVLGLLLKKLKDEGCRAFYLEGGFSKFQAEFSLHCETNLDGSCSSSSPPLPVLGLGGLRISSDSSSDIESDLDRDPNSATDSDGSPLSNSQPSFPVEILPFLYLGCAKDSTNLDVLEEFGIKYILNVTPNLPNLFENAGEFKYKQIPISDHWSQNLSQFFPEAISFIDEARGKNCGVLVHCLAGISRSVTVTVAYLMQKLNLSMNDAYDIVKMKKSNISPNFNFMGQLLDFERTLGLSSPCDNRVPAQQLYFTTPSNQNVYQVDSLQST
Muscarinic acetylcholine receptor M4 (Homo sapiens), sequence (P08173 whole entry, looked up): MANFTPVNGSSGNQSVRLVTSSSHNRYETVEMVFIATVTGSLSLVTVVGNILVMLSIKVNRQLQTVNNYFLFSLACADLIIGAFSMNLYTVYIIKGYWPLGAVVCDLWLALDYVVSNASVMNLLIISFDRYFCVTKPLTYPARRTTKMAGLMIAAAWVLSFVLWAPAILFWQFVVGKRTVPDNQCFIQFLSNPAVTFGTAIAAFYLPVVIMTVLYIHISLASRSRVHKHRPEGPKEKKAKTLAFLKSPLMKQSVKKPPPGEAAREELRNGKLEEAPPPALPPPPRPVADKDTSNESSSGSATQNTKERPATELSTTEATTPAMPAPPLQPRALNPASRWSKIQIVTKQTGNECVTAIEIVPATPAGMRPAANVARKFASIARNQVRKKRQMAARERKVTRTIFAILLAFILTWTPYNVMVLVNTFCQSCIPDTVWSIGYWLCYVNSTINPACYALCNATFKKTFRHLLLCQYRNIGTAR

The term inhibition denotes the relative decrease from the control value, in per cent. Consider `CCOC(=O)NC1(C(F)(F)F)C(=O)NC(C)=C1C#N` (centres undefined), for which, in assay [1], the cell count worked out at 377. Further, the inhibition was 3.7% (inactive) in assay [1], 5.5% (inactive) in assay [2], 3.42% (inactive) in assay [4] and 23.5% (inactive) in [9]. In addition, in assay [2], the nuclei count is 129%. In addition, the figures for the z-score in assay [3] (setting [10]), in assay [3] (setting [11]) and in [3] (setting [12]) were -0.0977, -0.0162 and 0.321, respectively. Besides, the fluorescence slope in [5] is -0.427 (inactive); in assay [7], 0.00503 (inactive). The NADPH fluorescence slope in [6] was -0.000119 (inactive). Further, in [8], the outcome was inactive.
Consider `CCc1nc2n[nH]c(N)c2c2c1CCCC2`, for which the cell count in assay [1] worked out at 410. For the same molecule, the inhibition in assay [1] was -3% (inactive); in [2] it was -224% (inactive); in assay [4], 5.42% (inactive); in [9], 2.25% (inactive). The molecule further yielded a nuclei count in assay [2] of 194%. In addition, the z-score in assay [3] (setting [10]) was 1.38; in [3] (setting [11]) it was -1.2; in assay [3] (setting [12]), -1.94. Besides, the fluorescence slope in [5] was -0.476 (inactive); in assay [7] it was 0.00476 (inactive). Besides, in assay [6], the NADPH fluorescence slope was -5.3e-05 (inactive). Besides, in assay [8], the outcome is “inactive; toxic”.
`CSc1nncc(=O)[nH]1`: the cell count in [1] was found to be 642. Also, the inhibition in assay [1] is 1.5% (inactive); in assay [2], -96.8% (inactive); in assay [4], 6.51% (inactive); in assay [9] it was -3.84% (inactive). Besides, the nuclei count in assay [2] turned out to be 160%. For the same molecule, the z-score is 0.525 in assay [3] (setting [10]), -0.545 in assay [3] (setting [11]) and -0.327 in [3] (setting [12]). The figures for the fluorescence slope in assay [5] and in [7] were -0.452 (inactive) and 0.00648 (inactive), respectively. Moreover, in assay [6], the NADPH fluorescence slope is -4.4e-05 (inactive). Besides, the call in assay [8] was inactive.
As to `N#Cc1c(NCCN)nc(NCc2ccccc2)c2c1CCN(Cc1ccccc1)C2`, the cell count in [1] turned out to be 566. For the same molecule, the inhibition in assay [1] is 3% (inactive); in assay [2] it was -151% (inactive); in assay [4] it was 3.42% (inactive); in assay [9], 15.7% (inactive). The same molecule showed a nuclei count in [2] of 145%. For the same molecule, the z-score in assay [3] (setting [10]) was 0.625; in [3] (setting [11]), -0.717; in assay [3] (setting [12]), 1.05. Besides, the values for the fluorescence slope in assay [5] and in [7] were -0.466 (inactive) and 0.00448 (inactive), respectively. Further, the NADPH fluorescence slope in assay [6] was -8.7e-06 (inactive). For the same molecule, in assay [8], the outcome is “active; weak signal in gallbladder and intestine”.
With `CCOc1ccc(/C(O)=C2/C(=O)C(=O)N(c3cc(C)on3)C2c2ccc(C(=O)OC)cc2)cc1` (centres undefined), the cell count in assay [1] is 391. Moreover, the inhibition in assay [1] was -0.4% (inactive); in [2] it was -27.6% (inactive); in [4], 9.37% (inactive); in assay [9], 11.4% (inactive). Moreover, in assay [2], the nuclei count was 105%. The z-score was -0.142 in [3] (setting [10]), 1.45 in assay [3] (setting [11]) and -0.188 in assay [3] (setting [12]). Besides, the fluorescence slope in assay [5] is -0.419 (inactive); in assay [7], 0.00438 (inactive). Also, in [6], the NADPH fluorescence slope is -1.9e-05 (inactive). Moreover, in assay [8], the molecule was classed as inactive.
Turning to `Cc1cccc(-c2nnc3n2N=C(c2ccc(Br)cc2)CS3)c1`, the cell count in assay [1] amounted to 769. Besides, the inhibition in assay [1] is -2.9% (inactive); in [2], -27.2% (inactive); in assay [4] it was -2.91% (inactive); in assay [9], -0.766% (inactive). For the same molecule, in assay [2], the nuclei count came to 176%. For the same molecule, the z-score in assay [3] (setting [10]) is -0.385; in assay [3] (setting [11]), 0.639; in assay [3] (setting [12]) it was 0.0185. Further, the fluorescence slope in assay [5] is -0.433 (inactive); in assay [7], 0.006 (inactive). In assay [6], the NADPH fluorescence slope is -5.4e-05 (inactive). The molecule was classed as inactive in assay [8].
Take `CCOC(=O)CSc1nc(-c2ccc3c(c2)OCO3)ccc1C#N`: the cell count in [1] was 676. Besides, the inhibition in assay [1] was 4.9% (inactive); in [2], 5.4% (inactive); in assay [4], -2.91% (inactive); in assay [9] it was -3.42% (inactive). This molecule also showed a nuclei count in assay [2] of 120%. The z-score in assay [3] (setting [10]) was -0.127; in assay [3] (setting [11]), -1.03; in assay [3] (setting [12]), 0.898. Moreover, the fluorescence slope in assay [5] was -0.199 (inactive); in assay [7], 0.00583 (inactive). Besides, the NADPH fluorescence slope in assay [6] was -8.6e-07 (inactive). In addition, in assay [8], the call was inactive.
Regarding `O=C(Nc1ccccc1)c1cc(N2CCOCC2)nc2ccccc12`, in [1], the cell count came out at 667. Further, the inhibition in assay [1] was -1.5% (inactive); in [2], -114% (inactive); in assay [4], 6.51% (inactive); in [9], -0.488% (inactive). The molecule further yielded a nuclei count in assay [2] of 149%. In addition, the z-score in assay [3] (setting [10]) was 1.08; in assay [3] (setting [11]), 1.33; in assay [3] (setting [12]), -0.63. Further, the fluorescence slope in assay [5] was -0.419 (inactive); in assay [7] it was 0.00579 (inactive). Besides, the NADPH fluorescence slope in assay [6] is -6.8e-05 (inactive). In assay [8], the result was inactive.
For `CCOC(=O)c1[nH]c2cc3c(cc2c1NC(=O)CN1CC(C)CC(C)C1)OCO3` (centres undefined), the cell count in assay [1] was 527. Further, the inhibition was 1.2% (inactive) in assay [1], 5.3% (inactive) in assay [2], 9.91% (inactive) in assay [4] and -3.44% (inactive) in [9]. Moreover, the nuclei count in assay [2] is 167%. Further, the z-score in assay [3] (setting [10]) is 0.5; in assay [3] (setting [11]), -1.18; in [3] (setting [12]), -0.714. Moreover, the fluorescence slope in assay [5] is -0.329 (inactive); in assay [7], 0.00584 (inactive). In addition, in assay [6], the NADPH fluorescence slope is -8.9e-06 (inactive). In addition, the call in [8] was inactive.
For `CCOc1cccc(NC(=O)C2CC(=O)NC(=Nc3ccccc3)S2)c1` (centres undefined), in assay [1], the cell count was determined as 590. Further, the inhibition in assay [1] was -4.7% (inactive); in assay [2] it was -27.3% (inactive); in assay [4], -11.4% (inactive); in assay [9], 8.03% (inactive). In assay [2], this molecule displayed a nuclei count of 117%. Also, the results for the z-score in assay [3] (setting [10]), in assay [3] (setting [11]) and in assay [3] (setting [12]) were -0.0327, -1.3 and -0.145, respectively. Further, the fluorescence slope in [5] is -0.456 (inactive); in [7] it was 0.00448 (inactive). Besides, the NADPH fluorescence slope in [6] was -1.8e-05 (inactive). The outcome in assay [8] was inactive.
On to `Cn1ncc(N=Cc2c(O)ccc3ccccc23)c1C(=O)N1CCOCC1`, for which the cell count in [1] turned out to be 713. The inhibition was -2.5% (inactive) in [1], -43.6% (inactive) in [2], 3.97% (inactive) in assay [4] and 11.5% (inactive) in [9]. Also, the nuclei count in assay [2] was 175%. Also, the z-score in assay [3] (setting [10]) came to 0.977; in assay [3] (setting [11]) it was 0.19; in assay [3] (setting [12]), 0.26. In addition, the fluorescence slope is -0.482 (inactive) in assay [5] and 0.00513 (inactive) in [7]. In assay [6], the NADPH fluorescence slope was -9.8e-05 (inactive). In addition, the result in [8] was inactive.
For the molecule `O=C1CC(c2ccccc2)n2nc(NS(=O)(=O)c3ccccc3)nc2N1` (centres undefined), the cell count in [1] was 363. In addition, the inhibition was -12.1% (inactive) in assay [1], -108% (inactive) in assay [2], 14.4% (inactive) in assay [4] and -8.7% (inactive) in assay [9]. This molecule registered a nuclei count in assay [2] of 114%. In addition, the values for the z-score in [3] (setting [10]), in assay [3] (setting [11]) and in assay [3] (setting [12]) were 1.38, -0.224 and -0.593, respectively. The fluorescence slope in assay [5] was -0.486 (inactive); in assay [7], 0.00519 (inactive). Moreover, the NADPH fluorescence slope in [6] is -2.9e-05 (inactive). In addition, in [8], the molecule was classed as inactive.
Take `CCOC(=O)CSc1nnc2n(Cc3ccccc3)c(=O)c3c4c(sc3n12)CCC4`: the cell count in assay [1] is 364. In addition, the inhibition in [1] is 0.8% (inactive); in assay [2] it was 49.8% (inactive); in assay [4], 13.4% (inactive); in assay [9], 0.799% (inactive). The nuclei count in assay [2] came out at 168%. Besides, the z-score was -0.465 in assay [3] (setting [10]), -0.253 in assay [3] (setting [11]) and 1.89 in assay [3] (setting [12]). The fluorescence slope is -0.428 (inactive) in assay [5] and 0.00471 (inactive) in assay [7]. For the same molecule, in assay [6], the NADPH fluorescence slope is -0.000132 (inactive). Further, the outcome in assay [8] is “active; weak signal in gallbladder and intestine”.
